Activity calls are given as the source filed them. The calls are words filed in the database; no cut-off is given here.
Tests used:
Plasmodium falciparum = assay: Intrinsic antimalarial activity against intermediate chloroquine-resistant Plasmodium falciparum 7G8 isolate MRA-154 harboring CRT SVMNT haplotype mutant assessed as reduction in parasite viability at 500 nM; format: functional, organism-based
[1] = tested on: Plasmodium falciparum 7G8; assay: Inhibition of CRT SVMNT haplotype mutant in intermediate chloroquine-resistant Plasmodium falciparum 7G8 isolate MRA-154 t assessed as reversal of chloroquine resistance by measuring reduction in chloroquine IC50 at 500 nM relative to chloroquine alone
[2] = Aqueous kinetic solubility of compound in pH 7.4 solution incubated for 24 hrs; format: physicochemical; conditions: aqueous solution pH 7.4, pH 7.4; read-out: Kinetic_solubility
[3] = tested on: T1, Chloroquine resistance transporter (Plasmodium falciparum), Q9N623 [K76T]; assay: Inhibition of CRT K76T mutant in chloroquine-resistant Plasmodium falciparum NHP4559 assessed as reversal of chloroquine resistance by measuring reduction in chloroquine IC50 at 500 nM relative to chloroquine alone
T1 sequence (whole entry): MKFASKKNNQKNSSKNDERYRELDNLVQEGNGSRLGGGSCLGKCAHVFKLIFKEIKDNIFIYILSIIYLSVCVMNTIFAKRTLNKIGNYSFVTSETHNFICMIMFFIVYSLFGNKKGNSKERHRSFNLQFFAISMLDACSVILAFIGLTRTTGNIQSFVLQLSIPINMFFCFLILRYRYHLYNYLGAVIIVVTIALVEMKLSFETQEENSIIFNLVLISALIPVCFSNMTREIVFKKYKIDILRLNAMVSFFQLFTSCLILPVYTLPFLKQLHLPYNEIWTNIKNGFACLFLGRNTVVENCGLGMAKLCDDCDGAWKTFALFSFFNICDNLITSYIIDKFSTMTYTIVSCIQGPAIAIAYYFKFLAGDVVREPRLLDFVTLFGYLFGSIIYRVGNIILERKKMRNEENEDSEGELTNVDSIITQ

[4] = tested on: T1, Chloroquine resistance transporter (Plasmodium falciparum), Q9N623 [K76T]; assay: Inhibition of CRT K76T mutant in chloroquine-resistant Plasmodium falciparum Dd2 isolate MRA-156 assessed as reversal of chloroquine resistance by measuring reduction in chloroquine IC50 at 500 nM relative to chloroquine alone
[5] = Resistance index, ratio of chloroquine IC50 for chloroquine-resistant Plasmodium falciparum K1 isolate MRA-159 CRT CVIET haplotype mutant to chloroquine IC50 for chloroquine-sensitive Plasmodium falciparum 3D7 isolate MRA-102 at 500 nM
Method in brief: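 Chloroquine IC50 was measured with the chemoreversal agent fixed at 500 nM in K1 or 7G8 and in sensitive 3D7 (means, n = 3). The resistance ratio is the chloroquine IC50 in K1 or 7G8 divided by the chloroquine IC50 in 3D7.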

[6] = Resistance index, ratio of EC50 for intermediate chloroquine-resistant Plasmodium falciparum 7G8 isolate MRA-154 CRT SVMNT haplotype mutant to EC50 for chloroquine-sensitive Plasmodium falciparum 3D7 isolate MRA-102
Method in brief: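 EC50 is the concentration of chemoreversal agent that halves the chloroquine concentration needed to inhibit survival of half the parasites. It was derived from dose-dependent shifts in chloroquine IC50, measured in 7G8 and 3D7. The index is the 7G8 EC50 divided by the 3D7 EC50.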

[7] = (§1) Inhibition of CRT SVMNT haplotype mutant in intermediate chloroquine-resistant Plasmodium falciparum 7G8 isolate MRA-154 assessed as reversal of chloroquine resistance by measuring reduction in chloroquine IC50 relative to chloroquine alone
Method in brief: (§2)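 Chloroquine IC50 was determined in the presence of a fixed 500 nM chemoreversal agent, against chloroquine alone. The RMI is the ratio of chloroquine IC50 with agent to chloroquine IC50 alone. Mean of n = 3; two-tailed t test versus chloroquine without agent.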

[8] = tested on: Plasmodium falciparum 7G8; assay: as §1; method in brief: as §2
TAMH = assay: Cytotoxicity against TAMH assessed as reduction in cell viability by CellTiter-Glo assay; format: cell-based; conditions: Mus musculus
Method in brief: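 For TAMH (hepatocyte line) and AC10 (cardiomyocyte line), viability was read by ATP luminescence (CellTiter-Glo), and the value reported is IC50.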

Which Activity (Plasmodium falciparum) does the source give for `c1ccc(CN[C@@H]2C3CCN(CC3)[C@@H]2Cc2ccccc2)cc1` (relative stereo) here?
The Activity was “inactive”.

And the Ratio IC50 [1]?
The Ratio IC50 was 0.8.

And the solubility kinetic at 24 h [2]?
The solubility kinetic at 24 h was over 310 µg/mL.

And the Ratio IC50 [3]?
The Ratio IC50 was 0.47.

And the Ratio IC50 [4]?
Its Ratio IC50 is 0.6.

What about the Ratio IC50 [5] of the same compound?
The Ratio IC50 was 6.4.

What about the Ratio EC50 [6] of the same compound?
The Ratio EC50 was 2.

And the EC50 [7]?
The EC50 was 380 nM.

And the inhibition [8]?
The inhibition was “Dose-dependent effect”.

What about the IC50 (TAMH) of the same compound?
The IC50 was over 100000 nM.

Source: ChEMBL document CHEMBL4428038, “Overcoming chloroquine resistance in malaria: Design, synthesis and structure-activity relationships of novel chemoreversal agents” (Eur J Med Chem, 2016)
